Measured values reported in paper PMC3169777 (European Journal of Clinical Pharmacology, 2011).
Read-outs that look alike come from different tables or passages of the source.

Experiments:
[1] = tested on: human hepatic transporters; conditions: preclinical models, cited from earlier work
ETA and ETB receptors = conditions: cited from earlier work
total bile salts = assay: Serum total bile salts; format: in vivo, human
In short: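 Venous blood was drawn predose and at 1, 2, 3 and 4 h in fasted subjects, with no later draws because of a meal. Tubes without anticoagulant stood 30 min at room temperature, were spun 10 min at 1,500 g, 4°C, and serum was kept at −20°C. An enzymatic assay was used (detection limit 1 μmol/l). AUC0–4h was derived non-compartmentally and compared with placebo by ANOVA (P < 0.05).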

[2] = Simulation of multiple-dose profiles using the single-dose data; design: species or system human; conditions: once-a-day regimen, data not shown
[3] = format: in vivo; conditions: male, human, plasma, plasma macitentan
In short: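 Single fasted doses of 0.2–600 mg were given, 6 active subjects per group. EDTA plasma was spun 10 min at 1,500 g, 4°C, and stored at −20°C. Sampling ran to 48 h, or 144 h for the 300 and 600 mg groups. Parent and metabolite were quantified by validated LC-MS/MS (linear 1–2,000 ng/ml, LOQ 1.0 ng/ml). Cmax, tmax, AUC and t1/2 were derived non-compartmentally.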

healthy male subjects = assay: Safety and tolerability; format: in vivo, human; conditions: for Abdominal pain: number of subjects reporting adverse event / Back pain: number of subjects reporting adverse event / Flushing: number of subjects reporting adverse event / Headache: number of subjects reporting adverse event / Hepatic function abnormal: number of subjects reporting adverse event / Leukocytosis: number of subjects reporting adverse event / Nasopharyngitis: number of subjects reporting adverse event / Nausea: number of subjects reporting adverse event / Neck pain: number of subjects reporting adverse event / Rhinitis: number of subjects reporting adverse event / Vomiting: number of subjects reporting adverse event: n = 6
In short: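 Double-blind, randomised, placebo-controlled single-ascending-dose design in healthy males: new group of 8 per level (6 active, 2 placebo), doses 0.2–600 mg, fasted. Next dose given only after safety review. Confinement from about 12 h predose to 48 h postdose. Adverse events, vital signs, 12-lead ECG, clinical laboratory and physical examination recorded. Descriptive analysis with placebo subjects pooled.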

[4] = rats; cited from earlier work
bile salts = conditions: rats, ref Actelion Pharmaceuticals, data on file, cited from earlier work
[5] = Metabolic profiling of plasma and urine; format: in vivo, human; conditions: pooled urine of two subjects, 600-mg dose group
[6] = tested on: patients with treatment-resistant hypertension; conditions: cited from earlier work
ETB receptors = conditions: isolated rat aortic and tracheal preparations; cited from earlier work
ETA receptors = conditions: isolated rat aortic and tracheal preparations; cited from earlier work

For `Cc1cc2c(cc1CC(=O)c1sccc1S(=O)(=O)Nc1onc(C)c1Cl)OCO2` [sitaxentan, reference compound], the “interaction with human hepatic transporters” value [1] is listed as “substrates of and inhibit human hepatic transporters”.

For `CCCNS(=O)(=O)Nc1ncnc(OCCOc2ncc(Br)cn2)c1-c1ccc(Br)cc1` [macitentan, N-[5-(4-Bromophenyl)-6-(2-(5-bromopyrimidin-2-yloxy)ethoxy)pyrimidin-4-yl]-N′-propylsulfamide], the “selectivity for ETA receptors over ETB receptors” value (ETA and ETB receptors) is given as “about 50 fold”, the “effect on serum total bile salts at the lowest dose” value (total bile salts; single dose 0.2 mg macitentan, P < 0.05 compared with placebo) is given as “small but statistically significant effect” and the “effect on serum total bile salt concentrations” value (total bile salts; single doses of up to 600 mg, 4-h observation period) is given as “no dose-dependent effect”. The “inhibition of human hepatic transporters” value ([1]; ref Actelion Pharmaceuticals, data on file) was “did not inhibit”, the “predicted accumulation factor upon repeated dosing” value [2] was 1.7 and the half-life ([3]; 600 mg, apparent terminal half-life, two higher dose groups (300 and 600 mg)) was roughly 16 h. The Tmax ([3]; tmax in most subjects, individual values) was 4 to 12 h, the “increased alanine aminotransferase, times the upper limit of normal” value (healthy male subjects; one subject, 600 mg macitentan, 7 days after drug administration) was ≤ 2 times the upper limit of normal and the “Abdominal pain: number of subjects reporting adverse event” value (“Abdominal pain: number” for short) (healthy male subjects; single dose 0.2 mg macitentan) was 0. The “Back pain: number of subjects reporting adverse event” value (shortened to “Back pain: number”) (healthy male subjects; single dose 0.2 mg macitentan) was 0, the “Flushing: number of subjects reporting adverse event” value (shortened to “Flushing: number”) (healthy male subjects; single dose 0.2 mg macitentan) was 0 and the “Headache: number of subjects reporting adverse event” value (from here on “Headache: number”) (healthy male subjects; single dose 0.2 mg macitentan) was 0. The “Hepatic function abnormal: number of subjects reporting adverse event” value (“Hepatic function abnormal: number” for short) (healthy male subjects; single dose 0.2 mg macitentan) was 0, the “Leukocytosis: number of subjects reporting adverse event” value (from here on “Leukocytosis: number”) (healthy male subjects; single dose 0.2 mg macitentan) was 0 and the “Nasopharyngitis: number of subjects reporting adverse event” value (“Nasopharyngitis: number” for short) (healthy male subjects; single dose 0.2 mg macitentan) was 0. The “Nausea: number of subjects reporting adverse event” value (“Nausea: number” below) (healthy male subjects; single dose 0.2 mg macitentan) was 0, the “Neck pain: number of subjects reporting adverse event” value (from here on “Neck pain: number”) (healthy male subjects; single dose 0.2 mg macitentan) was 0 and the “Rhinitis: number of subjects reporting adverse event” value (from here on “Rhinitis: number”) (healthy male subjects; single dose 0.2 mg macitentan) was 0. The “Vomiting: number of subjects reporting adverse event” value (“Vomiting: number” for short) (healthy male subjects; single dose 0.2 mg macitentan) was 0, the “Abdominal pain: number” value (healthy male subjects; single dose 1 mg macitentan) was 0 and the “Back pain: number” value (healthy male subjects; single dose 1 mg macitentan) was 0. For the same compound, the “Flushing: number” value (healthy male subjects; single dose 1 mg macitentan) was 0, the “Headache: number” value (healthy male subjects; single dose 1 mg macitentan) was 0 and the “Hepatic function abnormal: number” value (healthy male subjects; single dose 1 mg macitentan) was 0. For the same compound, the “Leukocytosis: number” value (healthy male subjects; single dose 1 mg macitentan) was 0, the “Nasopharyngitis: number” value (healthy male subjects; single dose 1 mg macitentan) was 0 and the “Nausea: number” value (healthy male subjects; single dose 1 mg macitentan) was 0. For the same compound, the “Neck pain: number” value (healthy male subjects; single dose 1 mg macitentan) was 0, the “Rhinitis: number” value (healthy male subjects; single dose 1 mg macitentan) was 0 and the “Vomiting: number” value (healthy male subjects; single dose 1 mg macitentan) was 0. The “Abdominal pain: number” value (healthy male subjects; single dose 5 mg macitentan) was 0, the “Back pain: number” value (healthy male subjects; single dose 5 mg macitentan) was 0 and the “Flushing: number” value (healthy male subjects; single dose 5 mg macitentan) was 0. For the same compound, the “Headache: number” value (healthy male subjects; single dose 5 mg macitentan) was 0, the “Hepatic function abnormal: number” value (healthy male subjects; single dose 5 mg macitentan) was 0 and the “Leukocytosis: number” value (healthy male subjects; single dose 5 mg macitentan) was 0. For the same compound, the “Nasopharyngitis: number” value (healthy male subjects; single dose 5 mg macitentan) was 0, the “Nausea: number” value (healthy male subjects; single dose 5 mg macitentan) was 0 and the “Neck pain: number” value (healthy male subjects; single dose 5 mg macitentan) was 0. For the same compound, the “Rhinitis: number” value (healthy male subjects; single dose 5 mg macitentan) was 0, the “Vomiting: number” value (healthy male subjects; single dose 5 mg macitentan) was 0 and the “Abdominal pain: number” value (healthy male subjects; single dose 25 mg macitentan) was 0. For the same compound, the “Back pain: number” value (healthy male subjects; single dose 25 mg macitentan) was 0, the “Flushing: number” value (healthy male subjects; single dose 25 mg macitentan) was 0 and the “Headache: number” value (healthy male subjects; single dose 25 mg macitentan) was 2. The “Hepatic function abnormal: number” value (healthy male subjects; single dose 25 mg macitentan) was 0, the “Leukocytosis: number” value (healthy male subjects; single dose 25 mg macitentan) was 0 and the “Nasopharyngitis: number” value (healthy male subjects; single dose 25 mg macitentan) was 1. For the same compound, the “Nausea: number” value (healthy male subjects; single dose 25 mg macitentan) was 0, the “Neck pain: number” value (healthy male subjects; single dose 25 mg macitentan) was 0 and the “Rhinitis: number” value (healthy male subjects; single dose 25 mg macitentan) was 0. For the same compound, the “Vomiting: number” value (healthy male subjects; single dose 25 mg macitentan) was 0, the “Abdominal pain: number” value (healthy male subjects; single dose 100 mg macitentan) was 0 and the “Back pain: number” value (healthy male subjects; single dose 100 mg macitentan) was 0. For the same compound, the “Flushing: number” value (healthy male subjects; single dose 100 mg macitentan) was 0, the “Headache: number” value (healthy male subjects; single dose 100 mg macitentan) was 1 and the “Hepatic function abnormal: number” value (healthy male subjects; single dose 100 mg macitentan) was 0. For the same compound, the “Leukocytosis: number” value (healthy male subjects; single dose 100 mg macitentan) was 1, the “Nasopharyngitis: number” value (healthy male subjects; single dose 100 mg macitentan) was 0 and the “Nausea: number” value (healthy male subjects; single dose 100 mg macitentan) was 0. The “Neck pain: number” value (healthy male subjects; single dose 100 mg macitentan) was 1, the “Rhinitis: number” value (healthy male subjects; single dose 100 mg macitentan) was 0 and the “Vomiting: number” value (healthy male subjects; single dose 100 mg macitentan) was 0. For the same compound, the “Abdominal pain: number” value (healthy male subjects; single dose 300 mg macitentan) was 0, the “Back pain: number” value (healthy male subjects; single dose 300 mg macitentan) was 1 and the “Flushing: number” value (healthy male subjects; single dose 300 mg macitentan) was 0. The “Headache: number” value (healthy male subjects; single dose 300 mg macitentan) was 2, the “Hepatic function abnormal: number” value (healthy male subjects; single dose 300 mg macitentan) was 0 and the “Leukocytosis: number” value (healthy male subjects; single dose 300 mg macitentan) was 0. For the same compound, the “Nasopharyngitis: number” value (healthy male subjects; single dose 300 mg macitentan) was 0, the “Nausea: number” value (healthy male subjects; single dose 300 mg macitentan) was 0 and the “Neck pain: number” value (healthy male subjects; single dose 300 mg macitentan) was 0. For the same compound, the “Rhinitis: number” value (healthy male subjects; single dose 300 mg macitentan) was 0, the “Vomiting: number” value (healthy male subjects; single dose 300 mg macitentan) was 0 and the “Abdominal pain: number” value (healthy male subjects; single dose 600 mg macitentan) was 1. The “Back pain: number” value (healthy male subjects; single dose 600 mg macitentan) was 0, the “Flushing: number” value (healthy male subjects; single dose 600 mg macitentan) was 1 and the “Headache: number” value (healthy male subjects; single dose 600 mg macitentan) was 5. The “Hepatic function abnormal: number” value (healthy male subjects; single dose 600 mg macitentan) was 1, the “Leukocytosis: number” value (healthy male subjects; single dose 600 mg macitentan) was 0 and the “Nasopharyngitis: number” value (healthy male subjects; single dose 600 mg macitentan) was 0. The “Nausea: number” value (healthy male subjects; single dose 600 mg macitentan) was 2, the “Neck pain: number” value (healthy male subjects; single dose 600 mg macitentan) was 0 and the “Rhinitis: number” value (healthy male subjects; single dose 600 mg macitentan) was 2. The “Vomiting: number” value (healthy male subjects; single dose 600 mg macitentan) was 2, the maximum tolerated dose (healthy male subjects; single dose, healthy male subjects) was 300 mg and the “effects on vital signs, ECG and clinical laboratory variables” value (healthy male subjects; single doses 0.2 to 600 mg) was “no clinically significant drug-related effects”. The half-life [4] was 2 h, the volume of distribution [4] was 1 L/kg and the “effect on circulating bile salts” value (bile salts) was “does not increase circulating bile salts”. For the same compound, the detection in urine [5] was “no macitentan and ACT-132577 could be detected”.

In the case of `COc1ccccc1Oc1c(NS(=O)(=O)c2ccc(C(C)(C)C)cc2)nc(-c2ncccn2)nc1OCCO` [bosentan, reference compound], the “effect on plasma bile salts” value (bile salts; intravenous administration) is listed as “acute increase in plasma bile salts”.

For `COc1cc(OC)nc(O[C@H](C(=O)O)C(OC)(c2ccccc2)c2ccccc2)n1` [darusentan], the “oedema or fluid retention, patients affected” value [6] is listed as 27%.

For `NS(=O)(=O)Nc1ncnc(OCCOc2ncc(Br)cn2)c1-c1ccc(Br)cc1` [ACT-132577], the “fold less potent than macitentan in blocking ETB receptors” value (ETB receptors) is given as “up to 5 fold”, the “selectivity for ETA receptors over ETB receptors” value (ETA and ETB receptors) is given as roughly 16 fold and the “affinity for ETA and ETB receptors compared with macitentan” value (ETA and ETB receptors; preclinical experiments) is given as “lower”. For the same compound, the “potency as endothelin receptor antagonist compared with macitentan” value (ETA and ETB receptors; receptor binding and functional assays) was “less potent”, the “fold less potent than macitentan in blocking ETA receptors” value (ETA receptors) was “up to 5 fold” and the “predicted accumulation factor upon repeated dosing” value [2] was 10. For the same compound, the half-life [4] was 8.5 h and the detection in urine [5] was “no macitentan and ACT-132577 could be detected”.
